This is an account of results in ChEMBL document CHEMBL4385668, “Synthesis and in vitro anticancer activity of new gemcitabine-nucleoside analogue dimers containing methyltriazole or ester-methyltriazole linker” (Bioorg Med Chem Lett, 2019).

One assay concerns HeLa. The assay is described as follows: Cytotoxicity in human HeLa cells assessed as reduction in cell viability incubated for 72 hrs by SRB assay. The assay is classed as functional, cell-based.
Settings: not given
Put shortly: (§1)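 SRB assay of cell viability in human cancer lines (HeLa, KB, A549, U87, HepG2) and normal dermal fibroblasts (HDF). IC50 values are […] of three independent experiments.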
(In general: In SRB staining, fixed cells bind dye roughly in proportion to their protein.)
In general, IC50 refers to the concentration that gives 50% inhibition. With `Nc1ccn([C@@H]2O[C@H](Cn3cc(CNc4ccn([C@@H]5O[C@H](CO)[C@@H](O)C5(F)F)c(=O)n4)nn3)[C@@H](O)C2(F)F)c(=O)n1`, the IC50 stood at 16.2 µM.

`O=C(Nc1ccn([C@@H]2O[C@H](CO)[C@@H](O)C2(F)F)c(=O)n1)OCc1cn(C[C@H]2O[C@@H](n3ccc(NC(=O)c4ccccc4)nc3=O)C(F)(F)[C@@H]2OC(=O)c2ccccc2)nn1`: the IC50 is 3.22 µM.

With `CC(C)(C)OC(=O)O[C@@H]1[C@@H](Cn2cc(CNc3ccn([C@@H]4O[C@H](CO)[C@@H](O)C4(F)F)c(=O)n3)nn2)O[C@@H](n2ccc(N)nc2=O)C1(F)F`, the IC50 was found to be 4.11 µM.

The next assay relates to KB. The assay is described as follows: Cytotoxicity in human KB cells assessed as reduction in cell viability incubated for 72 hrs by SRB assay. The format is functional, cell-based.
Settings: not given
Put shortly:
as §1
Take `Nc1ccn([C@@H]2O[C@H](Cn3cc(CNc4ccn([C@@H]5O[C@H](CO)[C@@H](O)C5(F)F)c(=O)n4)nn3)[C@@H](O)C2(F)F)c(=O)n1`: the IC50 amounted to 15.9 µM.

For `O=C(Nc1ccn([C@@H]2O[C@H](CO)[C@@H](O)C2(F)F)c(=O)n1)OCc1cn(C[C@H]2O[C@@H](n3ccc(NC(=O)c4ccccc4)nc3=O)C(F)(F)[C@@H]2OC(=O)c2ccccc2)nn1`, the IC50 turned out to be 3.13 µM.

For the compound `CC(C)(C)OC(=O)O[C@@H]1[C@@H](Cn2cc(CNc3ccn([C@@H]4O[C@H](CO)[C@@H](O)C4(F)F)c(=O)n3)nn2)O[C@@H](n2ccc(N)nc2=O)C1(F)F`, the IC50 was 4.09 µM.

Another assay deals with A549. The assay is described as follows: Cytotoxicity in human A549 cells assessed as reduction in cell viability incubated for 72 hrs by SRB assay. The format is functional, cell-based. The note with it: A549, 72 h. Put shortly:
as §1
In the case of `Nc1ccn([C@@H]2O[C@H](Cn3cc(CNc4ccn([C@@H]5O[C@H](CO)[C@@H](O)C5(F)F)c(=O)n4)nn3)[C@@H](O)C2(F)F)c(=O)n1`, the IC50 came out at 16.1 µM.

As to `O=C(Nc1ccn([C@@H]2O[C@H](CO)[C@@H](O)C2(F)F)c(=O)n1)OCc1cn(C[C@H]2O[C@@H](n3ccc(NC(=O)c4ccccc4)nc3=O)C(F)(F)[C@@H]2OC(=O)c2ccccc2)nn1`, the IC50 amounted to 3.32 µM.

As to `CC(C)(C)OC(=O)O[C@@H]1[C@@H](Cn2cc(CNc3ccn([C@@H]4O[C@H](CO)[C@@H](O)C4(F)F)c(=O)n3)nn2)O[C@@H](n2ccc(N)nc2=O)C1(F)F`, the IC50 was 4.23 µM.

As for `Nc1ccn([C@@H]2O[C@H](CO)[C@@H](O)[C@@H]2O)c(=O)n1` [CYTARABINE], the IC50 stood at 3.47 µM.

For the compound `O=c1[nH]c(=O)n([C@H]2C[C@H](O)[C@@H](CO)O2)cc1F` [FLOXURIDINE], the IC50 turned out to be 5.91 µM.

The subject of the next assay is U-87 MG. In words: Cytotoxicity in human U87 cells assessed as reduction in cell viability incubated for 72 hrs by SRB assay.
Settings: not given
The assay is classed as functional, cell-based, U-87MG ATCC. Put shortly: as §1
Turning to `Nc1ccn([C@@H]2O[C@H](Cn3cc(CNc4ccn([C@@H]5O[C@H](CO)[C@@H](O)C5(F)F)c(=O)n4)nn3)[C@@H](O)C2(F)F)c(=O)n1`, the IC50 stood at 16.5 µM.

`O=C(Nc1ccn([C@@H]2O[C@H](CO)[C@@H](O)C2(F)F)c(=O)n1)OCc1cn(C[C@H]2O[C@@H](n3ccc(NC(=O)c4ccccc4)nc3=O)C(F)(F)[C@@H]2OC(=O)c2ccccc2)nn1`: the IC50 was 3.41 µM.

`CC(C)(C)OC(=O)O[C@@H]1[C@@H](Cn2cc(CNc3ccn([C@@H]4O[C@H](CO)[C@@H](O)C4(F)F)c(=O)n3)nn2)O[C@@H](n2ccc(N)nc2=O)C1(F)F`: the IC50 was determined as 4.54 µM.

Turning to `Nc1ccn([C@@H]2O[C@H](CO)[C@@H](O)[C@@H]2O)c(=O)n1` [CYTARABINE], the IC50 stood at 2.88 µM.

`O=c1[nH]c(=O)n([C@H]2C[C@H](O)[C@@H](CO)O2)cc1F` [FLOXURIDINE]: the IC50 was 6.14 µM.

In another assay the test system is HepG2. The assay is described as follows: Cytotoxicity in human HepG2 cells assessed as reduction in cell viability incubated for 72 hrs by SRB assay. The format is functional, cell-based. The note with it: HepG2, 72 h. Put shortly: as §1
In the case of `Nc1ccn([C@@H]2O[C@H](Cn3cc(CNc4ccn([C@@H]5O[C@H](CO)[C@@H](O)C5(F)F)c(=O)n4)nn3)[C@@H](O)C2(F)F)c(=O)n1`, the IC50 was 15.1 µM.

For the compound `O=C(Nc1ccn([C@@H]2O[C@H](CO)[C@@H](O)C2(F)F)c(=O)n1)OCc1cn(C[C@H]2O[C@@H](n3ccc(NC(=O)c4ccccc4)nc3=O)C(F)(F)[C@@H]2OC(=O)c2ccccc2)nn1`, the IC50 came out at 3.51 µM.

Take `CC(C)(C)OC(=O)O[C@@H]1[C@@H](Cn2cc(CNc3ccn([C@@H]4O[C@H](CO)[C@@H](O)C4(F)F)c(=O)n3)nn2)O[C@@H](n2ccc(N)nc2=O)C1(F)F`: the IC50 was found to be 5.19 µM.

The subject of the next assay is NHDF. In words: Cytotoxicity in human NHDF cells assessed as reduction in cell viability incubated for 72 hrs by SRB assay. The format is cell-based.
Settings: not given
Put shortly: as §1
With `Nc1ccn([C@@H]2O[C@H](Cn3cc(CNc4ccn([C@@H]5O[C@H](CO)[C@@H](O)C5(F)F)c(=O)n4)nn3)[C@@H](O)C2(F)F)c(=O)n1`, the IC50 was 29.3 µM.

Turning to `O=C(Nc1ccn([C@@H]2O[C@H](CO)[C@@H](O)C2(F)F)c(=O)n1)OCc1cn(C[C@H]2O[C@@H](n3ccc(NC(=O)c4ccccc4)nc3=O)C(F)(F)[C@@H]2OC(=O)c2ccccc2)nn1`, the IC50 was determined as 9.12 µM.

For the compound `CC(C)(C)OC(=O)O[C@@H]1[C@@H](Cn2cc(CNc3ccn([C@@H]4O[C@H](CO)[C@@H](O)C4(F)F)c(=O)n3)nn2)O[C@@H](n2ccc(N)nc2=O)C1(F)F`, the IC50 was found to be 10.9 µM.

`Nc1ccn([C@@H]2O[C@H](CO)[C@@H](O)[C@@H]2O)c(=O)n1` [CYTARABINE]: the IC50 was found to be 4.99 µM.

Turning to `O=c1[nH]c(=O)n([C@H]2C[C@H](O)[C@@H](CO)O2)cc1F` [FLOXURIDINE], the IC50 came to 13.1 µM.

Tested on in another assay: not listed separately
The assay is described as follows: Selectivity index, ratio of IC50 for cytotoxicity in human NHDF cells to IC50 for cytotoxicity in human HeLa cells.
Settings: not given
Put shortly:
(§2)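 Selectivity index is the IC50 in normal HDF fibroblasts divided by the IC50 in the given cancer line.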
With `O=C(Nc1ccn([C@@H]2O[C@H](CO)[C@@H](O)C2(F)F)c(=O)n1)OCc1cn(C[C@H]2O[C@@H](n3ccc(NC(=O)c4ccccc4)nc3=O)C(F)(F)[C@@H]2OC(=O)c2ccccc2)nn1`, the “Ratio IC50” value is 2.83.

Turning to `CC(C)(C)OC(=O)O[C@@H]1[C@@H](Cn2cc(CNc3ccn([C@@H]4O[C@H](CO)[C@@H](O)C4(F)F)c(=O)n3)nn2)O[C@@H](n2ccc(N)nc2=O)C1(F)F`, the “Ratio IC50” value turned out to be 2.65.

As for `Nc1ccn([C@@H]2O[C@H](CO)[C@@H](O)[C@@H]2O)c(=O)n1` [CYTARABINE], the “Ratio IC50” value was 1.41.

Consider `O=c1[nH]c(=O)n([C@H]2C[C@H](O)[C@@H](CO)O2)cc1F` [FLOXURIDINE], for which the “Ratio IC50” value was 2.01.

Tested on in another assay: not listed separately
In words: Selectivity index, ratio of IC50 for cytotoxicity in human NHDF cells to IC50 for cytotoxicity in human KB cells.
Settings: not given
Put shortly:
as §2
With `O=C(Nc1ccn([C@@H]2O[C@H](CO)[C@@H](O)C2(F)F)c(=O)n1)OCc1cn(C[C@H]2O[C@@H](n3ccc(NC(=O)c4ccccc4)nc3=O)C(F)(F)[C@@H]2OC(=O)c2ccccc2)nn1`, the “Ratio IC50” value turned out to be 2.91.

`CC(C)(C)OC(=O)O[C@@H]1[C@@H](Cn2cc(CNc3ccn([C@@H]4O[C@H](CO)[C@@H](O)C4(F)F)c(=O)n3)nn2)O[C@@H](n2ccc(N)nc2=O)C1(F)F`: the “Ratio IC50” value amounted to 2.67.

For `Nc1ccn([C@@H]2O[C@H](CO)[C@@H](O)[C@@H]2O)c(=O)n1` [CYTARABINE], the “Ratio IC50” value amounted to 1.23.

Consider `O=c1[nH]c(=O)n([C@H]2C[C@H](O)[C@@H](CO)O2)cc1F` [FLOXURIDINE], for which the “Ratio IC50” value is 1.5.

Tested on in the next assay: not listed separately
In words: Selectivity index, ratio of IC50 for cytotoxicity in human NHDF cells to IC50 for cytotoxicity in human A549 cells.
Settings: not given
Put shortly: as §2
For `O=C(Nc1ccn([C@@H]2O[C@H](CO)[C@@H](O)C2(F)F)c(=O)n1)OCc1cn(C[C@H]2O[C@@H](n3ccc(NC(=O)c4ccccc4)nc3=O)C(F)(F)[C@@H]2OC(=O)c2ccccc2)nn1`, the “Ratio IC50” value amounted to 2.75.

`CC(C)(C)OC(=O)O[C@@H]1[C@@H](Cn2cc(CNc3ccn([C@@H]4O[C@H](CO)[C@@H](O)C4(F)F)c(=O)n3)nn2)O[C@@H](n2ccc(N)nc2=O)C1(F)F`: the “Ratio IC50” value stood at 2.58.

Turning to `Nc1ccn([C@@H]2O[C@H](CO)[C@@H](O)[C@@H]2O)c(=O)n1` [CYTARABINE], the “Ratio IC50” value was 1.44.

As for `O=c1[nH]c(=O)n([C@H]2C[C@H](O)[C@@H](CO)O2)cc1F` [FLOXURIDINE], the “Ratio IC50” value worked out at 2.21.

Tested on in another assay: not listed separately
In words: Selectivity index, ratio of IC50 for cytotoxicity in human NHDF cells to IC50 for cytotoxicity in human U87 cells.
Settings: not given
Put shortly: as §2
As to `O=C(Nc1ccn([C@@H]2O[C@H](CO)[C@@H](O)C2(F)F)c(=O)n1)OCc1cn(C[C@H]2O[C@@H](n3ccc(NC(=O)c4ccccc4)nc3=O)C(F)(F)[C@@H]2OC(=O)c2ccccc2)nn1`, the “Ratio IC50” value came to 2.67.

In the case of `CC(C)(C)OC(=O)O[C@@H]1[C@@H](Cn2cc(CNc3ccn([C@@H]4O[C@H](CO)[C@@H](O)C4(F)F)c(=O)n3)nn2)O[C@@H](n2ccc(N)nc2=O)C1(F)F`, the “Ratio IC50” value is 2.4.

Consider `Nc1ccn([C@@H]2O[C@H](CO)[C@@H](O)[C@@H]2O)c(=O)n1` [CYTARABINE], for which the “Ratio IC50” value is given as 1.73.

`O=c1[nH]c(=O)n([C@H]2C[C@H](O)[C@@H](CO)O2)cc1F` [FLOXURIDINE]: the “Ratio IC50” value is listed as 2.13.

Tested on in a further assay: not listed separately
The assay is described as follows: Selectivity index, ratio of IC50 for cytotoxicity in human NHDF cells to IC50 for cytotoxicity in human HepG2 cells.
Settings: not given
Put shortly:
as §2
As for `O=C(Nc1ccn([C@@H]2O[C@H](CO)[C@@H](O)C2(F)F)c(=O)n1)OCc1cn(C[C@H]2O[C@@H](n3ccc(NC(=O)c4ccccc4)nc3=O)C(F)(F)[C@@H]2OC(=O)c2ccccc2)nn1`, the “Ratio IC50” value was 2.6.

Regarding `CC(C)(C)OC(=O)O[C@@H]1[C@@H](Cn2cc(CNc3ccn([C@@H]4O[C@H](CO)[C@@H](O)C4(F)F)c(=O)n3)nn2)O[C@@H](n2ccc(N)nc2=O)C1(F)F`, the “Ratio IC50” value worked out at 2.1.

On to `Nc1ccn([C@@H]2O[C@H](CO)[C@@H](O)[C@@H]2O)c(=O)n1` [CYTARABINE], for which the “Ratio IC50” value was found to be 1.75.

Regarding `O=c1[nH]c(=O)n([C@H]2C[C@H](O)[C@@H](CO)O2)cc1F` [FLOXURIDINE], the “Ratio IC50” value was 1.47.
